{
  "source": "ChEMBL document CHEMBL1143425",
  "about": "“Paradoxical growth effect of caspofungin observed on biofilms and planktonic cells of five different Candida species” (2007)",
  "key": {"Candida orthopsilosis [1]": {"system": "Candida orthopsilosis", "experiment": "Antimicrobial activity against Candida orthopsilosis BR-A38 grown as planktonic cell after 48 hrs by XTT reduction assay", "assay_type": "functional", "conditions": "Lodderomyces orthopsilosis", "summary_of_the_method": "(§1)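 Planktonic broth microdilution followed CLSI M27-A2, with caspofungin dissolved in water. After 48 h, XTT-menadione was added to the wells and plates were kept 1 h at 35°C in the dark. Plates were then centrifuged and supernatant A490 was read. MIC was the lowest concentration giving a 50% decrease in metabolic activity versus drug-free control. Paradoxical growth was defined as ≥20% of control activity above the MIC.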"}, "Candida parapsilosis [2]": {"system": "Candida parapsilosis", "experiment": "Antimicrobial activity against Candida parapsilosis BR-A27 grown as planktonic cell assessed as paradoxical growth after 48 hrs by XTT reduction assay", "assay_type": "functional, organism-based", "summary_of_the_method": "(§2)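 Planktonic broth microdilution followed CLSI M27-A2, with caspofungin dissolved in water. After 48 h, XTT-menadione was added to each well and plates were incubated 1 h at 35°C in the dark. Cells were pelleted by centrifugation and the supernatant was read at 490 nm. MIC was the lowest concentration giving a 50% drop in metabolic activity versus the drug-free control. PG was ≥20% of drug-free activity above the MIC.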"}, "Candida metapsilosis [3]": {"system": "Candida metapsilosis", "experiment": "Antimicrobial activity against Candida metapsilosis BR-A41 grown as biofilm after 48 hrs by XTT reduction assay", "assay_type": "functional", "conditions": "Lodderomyces metapsilosis", "summary_of_the_method": "(§3)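 Sabouraud-grown cells were shaken overnight (18 h, 120 rpm, 35°C) in RPMI 1640 with MOPS at pH 7.0, then washed and set at ~1 × 10^7 cells/ml. Attachment lasted 1.5 h at 37°C, and growth ran 24 h before challenge. Caspofungin was added in RPMI at 2–1,024 μg/ml (10 doublings) for 48 h at 35°C with shaking. XTT-menadione was read at 490 nm after 1 h at 35°C in the dark, with blank wells subtracted. MIC was taken as 50% reduction versus drug-free wells, and PG as >50% of control above MIC. Assays were run in duplicate.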"}, "Candida parapsilosis [4]": {"system": "Candida parapsilosis", "experiment": "Antimicrobial activity against Candida parapsilosis BR-A26 grown as biofilm assessed as paradoxical growth after 48 hrs by XTT reduction assay", "assay_type": "functional, organism-based", "summary_of_the_method": "(§4)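 Clinical isolates were grown overnight (18 h, 35°C, 120 rpm) in RPMI 1640 with MOPS, pH 7.0, then washed and set to ~1 × 10^7 cells/ml. Cells attached for 1.5 h at 37°C, 75 rpm, then biofilms grew 24 h. Caspofungin was given as doubling dilutions of 2–1,024 μg/ml for 48 h at 35°C, 75 rpm. Read-out was XTT-menadione in PBS, 1 h at 35°C in the dark, A490, cell-free blank subtracted. MIC was a 50% drop in activity versus drug-free; PG was >50% of control above MIC. Run in duplicate.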"}, "Candida parapsilosis [5]": {"system": "Candida parapsilosis", "experiment": "Antimicrobial activity against Candida parapsilosis BR-A28 grown as planktonic cell assessed as paradoxical growth after 48 hrs by XTT reduction assay", "assay_type": "functional, organism-based", "summary_of_the_method": "as §2"}, "Candida parapsilosis [6]": {"system": "Candida parapsilosis", "experiment": "Antimicrobial activity against Candida parapsilosis BR-A26 grown as planktonic cell assessed as concentration producing paradoxical growth after 48 hrs by XTT reduction assay", "assay_type": "functional", "summary_of_the_method": "as §2"}, "Candida orthopsilosis [7]": {"system": "Candida orthopsilosis", "experiment": "Antimicrobial activity against Candida orthopsilosis BR-A37 grown as biofilm after 48 hrs by XTT reduction assay", "assay_type": "functional", "conditions": "Lodderomyces orthopsilosis", "summary_of_the_method": "(§5)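 Isolates were grown on Sabouraud agar (30°C, 24 h), then overnight in RPMI 1640 with MOPS, pH 7.0, at 35°C with shaking. Cells were washed and set to ~1 × 10^7 cells/ml, attached 1.5 h at 37°C, and grown 24 h. Biofilms were then exposed to caspofungin in 10 twofold dilutions (2–1,024 μg/ml) for 48 h at 35°C with shaking. Read-out was XTT-menadione, 1 h, 35°C, dark, A490, cell-free blank subtracted. MIC was the 50% drop in activity versus drug-free control. Tested in duplicate.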"}, "Candida parapsilosis [8]": {"system": "Candida parapsilosis", "experiment": "Antimicrobial activity against Candida parapsilosis BR-A29 grown as planktonic cell assessed as concentration producing paradoxical growth after 48 hrs by XTT reduction assay", "assay_type": "functional", "summary_of_the_method": "as §2"}, "Candida albicans [9]": {"system": "Candida albicans", "experiment": "Antimicrobial activity against Candida albicans BR-A7 grown as biofilm assessed as concentration producing paradoxical growth after 48 hrs by XTT reduction assay", "assay_type": "functional", "summary_of_the_method": "as §3"}, "Candida orthopsilosis [10]": {"system": "Candida orthopsilosis", "experiment": "Antimicrobial activity against Candida orthopsilosis BR-A39 grown as planktonic cell assessed as paradoxical growth after 48 hrs by XTT reduction assay", "assay_type": "functional, organism-based", "summary_of_the_method": "(§6)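 Planktonic cells were tested by CLSI M27-A2 broth microdilution with caspofungin in water, incubated 48 h. XTT-menadione was added to each well, plates were held 1 h at 35°C in the dark and centrifuged, and supernatant absorbance was read at 490 nm. MIC was defined as 50% decrease in metabolic activity versus drug-free control. PG was defined as ≥20% of control activity at concentrations above MIC.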"}, "Candida metapsilosis [11]": {"system": "Candida metapsilosis", "experiment": "Antimicrobial activity against Candida metapsilosis BR-A43 grown as biofilm after 48 hrs by XTT reduction assay", "assay_type": "functional", "conditions": "Lodderomyces metapsilosis", "summary_of_the_method": "as §3"}, "Candida tropicalis [12]": {"system": "Candida tropicalis", "experiment": "Antimicrobial activity against Candida tropicalis BR-A9 grown as planktonic cell after 48 hrs by XTT reduction assay", "assay_type": "functional", "summary_of_the_method": "as §1"}, "Candida parapsilosis [13]": {"system": "Candida parapsilosis", "experiment": "Antimicrobial activity against Candida parapsilosis BR-A28 grown as biofilm after 48 hrs by XTT reduction assay", "assay_type": "functional", "conditions": "Lodderomyces parapsilosis", "summary_of_the_method": "as §5"}, "Candida parapsilosis [14]": {"system": "Candida parapsilosis", "experiment": "Antimicrobial activity against Candida parapsilosis BR-A27 grown as biofilm assessed as paradoxical growth after 48 hrs by XTT reduction assay", "assay_type": "functional, organism-based", "summary_of_the_method": "as §4"}, "Candida parapsilosis [15]": {"system": "Candida parapsilosis", "experiment": "Antimicrobial activity against Candida parapsilosis BR-A31 grown as biofilm assessed as concentration producing paradoxical growth after 48 hrs by XTT reduction assay", "assay_type": "functional", "summary_of_the_method": "as §4"}, "Candida parapsilosis [16]": {"system": "Candida parapsilosis", "experiment": "Antimicrobial activity against Candida parapsilosis BR-A25 grown as planktonic cell assessed as concentration producing paradoxical growth after 48 hrs by XTT reduction assay", "assay_type": "functional", "summary_of_the_method": "as §2"}, "Candida albicans [17]": {"system": "Candida albicans", "experiment": "Antimicrobial activity against Candida albicans BR-A4 grown as biofilm after 48 hrs by XTT reduction assay", "assay_type": "functional", "summary_of_the_method": "as §5"}, "Candida orthopsilosis [18]": {"system": "Candida orthopsilosis", "experiment": "Antimicrobial activity against Candida orthopsilosis BR-A38 grown as planktonic cell assessed as concentration producing paradoxical growth after 48 hrs by XTT reduction assay", "assay_type": "functional", "summary_of_the_method": "as §6"}, "Candida orthopsilosis [19]": {"system": "Candida orthopsilosis", "experiment": "Antimicrobial activity against Candida orthopsilosis BR-A35 grown as biofilm assessed as concentration producing paradoxical growth after 48 hrs by XTT reduction assay", "assay_type": "functional", "summary_of_the_method": "as §3"}, "Candida orthopsilosis [20]": {"system": "Candida orthopsilosis", "experiment": "Antimicrobial activity against Candida orthopsilosis BR-A39 grown as biofilm assessed as concentration producing paradoxical growth after 48 hrs by XTT reduction assay", "assay_type": "functional", "summary_of_the_method": "as §3"}, "Candida orthopsilosis [21]": {"system": "Candida orthopsilosis", "experiment": "Effect on morphology in Candida orthopsilosis grown as planktonic cells assessed as rounding and clumping at 64 ug/ml after 48 hrs", "assay_type": "functional, organism-based", "summary_of_the_method": "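Cells were taken from caspofungin-containing and drug-free wells of the planktonic broth microdilution test after 48 h. They were examined by light microscopy at ×400.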"}, "Candida parapsilosis [22]": {"system": "Candida parapsilosis", "experiment": "Antimicrobial activity against Candida parapsilosis 22019 grown as biofilm after 48 hrs by XTT reduction assay", "assay_type": "functional", "conditions": "Lodderomyces parapsilosis, 22019, 48 h", "summary_of_the_method": "as §5"}, "Candida orthopsilosis [23]": {"system": "Candida orthopsilosis", "experiment": "Antimicrobial activity against Candida orthopsilosis BR-A32 grown as biofilm assessed as concentration producing paradoxical growth after 48 hrs by XTT reduction assay", "assay_type": "functional", "summary_of_the_method": "as §3"}, "Candida tropicalis [24]": {"system": "Candida tropicalis", "experiment": "Antimicrobial activity against Candida tropicalis BR-A18 grown as biofilm assessed as paradoxical growth after 48 hrs by XTT reduction assay", "assay_type": "functional, organism-based", "summary_of_the_method": "as §4"}, "Candida tropicalis [25]": {"system": "Candida tropicalis", "experiment": "Effect on morphology in Candida tropicalis grown as planktonic cells assessed as rounding and clumping at 8 ug/ml after 48 hrs", "assay_type": "functional, organism-based", "summary_of_the_method": "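Clinical isolates were tested by CLSI M27-A2 broth microdilution with caspofungin dissolved in sterile water. After 48 h incubation, cells were taken from drug-containing and drug-free control wells. They were examined by light microscopy at ×400 for hyphae or pseudohyphae, rounding or clumping, and enlarged globose cells.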"}},
  "note": "Active and inactive are the calls of the source.",
  "data": [
    {"smiles": "CC[C@H](C)C[C@H](C)CCCCCCCCC(=O)N[C@H]1C[C@@H](O)[C@@H](NCCN)NC(=O)[C@@H]2[C@@H](O)CCN2C(=O)[C@H]([C@H](O)CCN)NC(=O)[C@H]([C@H](O)[C@@H](O)c2ccc(O)cc2)NC(=O)[C@@H]2C[C@@H](O)CN2C(=O)[C@H]([C@@H](C)O)NC1=O", "note": "[CASPOFUNGIN]", "values": [
      {"measurement": "MIC", "setting": "Candida orthopsilosis [1]", "value": 2, "unit": "µg/mL"},
      {"measurement": "Activity", "setting": "Candida parapsilosis [2]", "value": "inactive"},
      {"measurement": "MIC", "setting": "Candida metapsilosis [3]", "value": 2, "unit": "µg/mL"},
      {"measurement": "Activity", "setting": "Candida parapsilosis [4]", "value": "Active"},
      {"measurement": "Activity", "setting": "Candida parapsilosis [5]", "value": "inactive"},
      {"measurement": "Activity", "setting": "Candida parapsilosis [6]", "value": 16, "unit": "µg/mL"},
      {"measurement": "MIC", "setting": "Candida orthopsilosis [7]", "value": 2, "unit": "µg/mL"},
      {"measurement": "Activity", "setting": "Candida parapsilosis [8]", "value": 32, "unit": "µg/mL"},
      {"measurement": "Activity", "setting": "Candida albicans [9]", "value": 16, "unit": "µg/mL"},
      {"measurement": "Activity", "setting": "Candida orthopsilosis [10]", "value": "inactive"},
      {"measurement": "MIC", "setting": "Candida metapsilosis [11]", "value": 2, "unit": "µg/mL"},
      {"measurement": "MIC", "setting": "Candida tropicalis [12]", "value": 1, "unit": "µg/mL"},
      {"measurement": "MIC", "setting": "Candida parapsilosis [13]", "value": 2, "unit": "µg/mL"},
      {"measurement": "Activity", "setting": "Candida parapsilosis [14]", "value": "Active"},
      {"measurement": "Activity", "setting": "Candida parapsilosis [15]", "value": 32, "unit": "µg/mL"},
      {"measurement": "Activity", "setting": "Candida parapsilosis [16]", "value": 32, "unit": "µg/mL"},
      {"measurement": "MIC", "setting": "Candida albicans [17]", "value": 2, "unit": "µg/mL"},
      {"measurement": "Activity", "setting": "Candida orthopsilosis [18]", "value": 16, "unit": "µg/mL"},
      {"measurement": "Activity", "setting": "Candida orthopsilosis [19]", "value": 16, "unit": "µg/mL"},
      {"measurement": "Activity", "setting": "Candida orthopsilosis [20]", "value": 32, "unit": "µg/mL"},
      {"measurement": "Activity", "setting": "Candida orthopsilosis [21]", "value": "Active"},
      {"measurement": "MIC", "setting": "Candida parapsilosis [22]", "value": 2, "unit": "µg/mL"},
      {"measurement": "Activity", "setting": "Candida orthopsilosis [23]", "value": 32, "unit": "µg/mL"},
      {"measurement": "Activity", "setting": "Candida tropicalis [24]", "value": "Active"},
      {"measurement": "Activity", "setting": "Candida tropicalis [25]", "value": "Active"}
    ]}
  ]
}
